Data as given in ChEMBL document CHEMBL1671838, “Discovery of MK-1220: A Macrocyclic Inhibitor of Hepatitis C Virus NS3/4A Protease with Improved Preclinical Plasma Exposure” (ACS Med Chem Lett, 2011).

Columns and labels:
[1] = system: Hepatitis C virus; assay: Antiviral activity against HCV2a infected in human HuH7 cells assessed as inhibition of viral replication after 24 hrs in presence of 10% fetal bovine serum; assay type: functional, organism-based, Hepacivirus hominis; settings: genotype 2a, Huh-7, 24 h
Procedure, shortened: (§1)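 Cell-based HCV replicon assay giving IC50. Genotype 1b replicon run with 10% fetal bovine serum or with 50% normal human serum. Genotype 2a replicon run with 10% FBS.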

[2] = Drug level in Sprague-Dawley rat liver at 5 mg/kg, po after 4 hrs; assay type: ADME, organism-based; parameters: dose 5 mg/kg, route oral; settings: read-out: Drug uptake
Procedure, shortened: (§2)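 Rat PK screen: 5 mg/kg given orally in PEG400, n = 2; plasma AUC calculated from a 4 h experiment, and liver concentration measured at 4 h after dosing.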

[3] = Inhibition of HCV NS3/4A protease expressed Escherichia coli after 1 hr by time-resolved fluorescence assay; parameters: species or system Hepacivirus hominis
Procedure, shortened: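 Binding assay against genotype 1b HCV NS3/4A protease, read by time-resolved fluorescence; potency expressed as Ki.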

[4] = AUC in Sprague-Dawley rat plasma at 5 mg/kg, po after 4 hrs; assay type: ADME, organism-based; parameters: time < 4 hr, dose 5 mg/kg, route oral; procedure, shortened: as §2
[5] = system: Hepatitis C virus; assay: Antiviral activity against HCV1b con1 infected in human HuH7 cells assessed as inhibition of viral replication after 24 hrs in presence of 10% fetal bovine serum; assay type: functional, organism-based, Hepacivirus hominis; settings: Con1, Huh-7, 24 h; procedure, shortened: as §1
[6] = system: Hepatitis C virus; assay: Antiviral activity against HCV1b con1 infected in human HuH7 cells assessed as inhibition of viral replication after 24 hrs in presence of 50% normal human serum; assay type: functional, organism-based, Hepacivirus hominis; settings: Con1, Huh-7, 24 h; procedure, shortened: as §1

| SMILES | IC50 [1] [nM] | concentration at 4 h [2] [µM] | Ki [3] [nM] | AUC at 4 h [4] [µM·h] | IC50 [5] [nM] | IC50 [6] [nM] |
| --- | --- | --- | --- | --- | --- | --- |
| C=C[C@@H]1C[C@]1(NC(=O)[C@@H]1C[C@@H]2CN1C(=O)[C@H](C1CCCCC1)NC(=O)OCCCCCc1cc(OC)c3ccnc(c3c1)O2)C(=O)NS(=O)(=O)C1CC1 | 6 | 13.2 | 0.05 | 2.5 | 3 | 60 |
| C=C[C@@H]1C[C@]1(NC(=O)[C@@H]1C[C@@H]2CN1C(=O)[C@H](C1CCCC1)NC(=O)OCC(C)(C)CCCc1ccc3ccnc(c3c1)O2)C(=O)NS(=O)(=O)C1CC1 | 11 | 16 | 0.02 | 0.18 | 2 | 10 |
| C=C[C@@H]1C[C@]1(NC(=O)[C@@H]1C[C@@H]2CN1C(=O)[C@H](C1CCOCC1)NC(=O)OCCC/C=C/c1ccc3ccnc(c3c1)O2)C(=O)NS(=O)(=O)C1CC1 |  | < 0.2 | 0.07 | 0.5 | 9 | 20 |
| C=C[C@@H]1C[C@]1(NC(=O)[C@@H]1C[C@@H]2CN1C(=O)[C@H](C1CCOCC1)NC(=O)OCCCCCc1ccc3ccnc(c3c1)O2)C(=O)NS(=O)(=O)C1CC1 |  | 0.09 | 0.07 | 0.8 | 15 | 34 |
| C=C[C@@H]1C[C@]1(NC(=O)[C@@H]1C[C@@H]2CN1C(=O)[C@H](C(C)(C)C)NC(=O)OCCCCCc1cc(Br)c3ccnc(c3c1)O2)C(=O)NS(=O)(=O)C1CC1 |  | 5.8 | 0.04 | 0.28 | 2 | 170 |
| C=C[C@@H]1C[C@]1(NC(=O)[C@@H]1C[C@@H]2CN1C(=O)[C@H](C(C)(C)C)NC(=O)OCCCCCc1cc(OCC)c3ccnc(c3c1)O2)C(=O)NS(=O)(=O)C1CC1 |  | 15.2 | 0.37 | 6.9 | 6 | 500 |
